Screens (PubChem BioAssay)
Rows were chosen to be rich in hits. Some 9.6% of all compounds tested hit in one or more screens of this group.
BaF3 parental – reduces parental Ba/F3 cell viability, JAK2V617F counter-screen; hit rate 1.1% among 220,000; CellTiter-Glo ATP luminescence; inhibition, % at 5.6 µM;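 active = inhibition above a per-campaign cutoff, the mean inhibition of all tested compounds plus 3 SD, cut at about 27% in these data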;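 note: 0% = DMSO wells and 100% = JAK Inhibitor I control wells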
b-catenin transl – modulators of beta-catenin nuclear translocation; HeLa beta-catenin nuclear translocation, immunofluorescence imaging; nuclear translocation activity, % at 5 µM; hit rate 0.3% among 190,000; AID 1665;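 active = nuclear translocation activity above 50% at 5 µM, with a well cell count of 50 or more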;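 note: per-cell ratio of nuclear to cytoplasmic median beta-catenin stain intensity; plate controls were DMSO negative control for no effect and GSK-3 inhibitor IX positive control for full effect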
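Test system: human HeLa cells, native beta-catenin. Compound dosing: 5 µM primary single dose, 0.1% DMSO, 0.02–20 µM confirmation series. Incubation: compound exposure 24 h at 37°C. Detection: beta-catenin immunostaining with DAPI counterstain, 20x imaging, 6 fields/well. Read-out basis: Nuclear/cytoplasmic beta-catenin signal ratio, % activation.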
APP transl inh – APP translation inhibition; SH-SY5Y APP 5'UTR-luciferase reporter, luminescence; inhibition, % at 2 µM; hit rate 0.82% among 190,000; AID 1285;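 active = inhibition above a set limit, derived from the sample mean plus 3 SD, cut at about 45% in these data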
Ba/F3 V617F tox – reduce viability of Ba/F3 cells dependent on JAK2V617F | AID 1446 | inhibition, % at 5.6 µM | hit rate 1.1% among 220,000 | Ba/F3 EpoR-JAK2V617F viability, ATP luminescence;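 active = inhibition above the campaign mean plus 3 SD over all tested compounds, cut at about 24% in these data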;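 note: cytokine-independent growth of Ba/F3 cells driven by EpoR plus mutant JAK2; 0% = DMSO-treated cells and 100% = JAK inhibitor I control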
Lmaj promast – Leishmania major promastigote growth inhibition; Leishmania major promastigotes, resazurin fluorescence viability; inhibition, % at 10 µM; hit rate 9% among 200,000; in the data active = inhibition above about 50%;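 note: promastigotes grown with compound for 44 hours at 28 °C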
MT stabilize HCS – microtubule stabilizers in HeLa cells. % tubulin-high responders, % at 10 µM. HeLa tubulin immunostaining HCS, 24 h; share of cells brighter than vehicle mean+2SD. hit rate 0.83% among 200,000;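 active = plate Z-score above 3 for both tubulin-high and condensed-nucleus cell shares, with cell loss under 80%, at 10 µM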;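 note: anti alpha tubulin signal scored within the nucleus-defined area of each cell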
* hit, by the source's call; nt = no result shown.

SMILES	BaF3 parental	b-catenin transl	APP transl inh	Ba/F3 V617F tox	Lmaj promast	MT stabilize HCS
O=C(CN1CCCc2ccccc21)N/N=C/c1c(O)ccc2ccccc12	10	14	-4	3	99*	9
CCN(CCCNC(=O)COc1cc(=O)n(C)c2ccccc12)c1ccccc1	4	nt	-12	-1	65*	2
CCOC(=O)CSc1n[nH]c(NC(=O)NC(C)C)n1	4	0	2	1	-4	1
Cc1cc(=O)oc2cc(Oc3ncccn3)ccc12	2	nt	-1	2	-2	3
CCn1c(CCNC(=O)c2ccc(OC)cc2)nnc1SCc1ccc(Cl)c(Cl)c1	4	5	11	1	93*	3
CC1(C)Cc2ccccc2C(/C(=N/O)C(N)=O)=N1	7	-5	-21	1	61*	6
O=C(COC(=O)COc1ccccc1)NC1CCCc2ccccc21 (centres undefined)	7	1	-5	4	-1	5
CC1=NN(S(=O)(=O)c2ccc(C)cc2)C(=O)c2ccccc2O1	-8	-1	nt	-2	nt	nt
COc1ccc(Cc2nnc(N/N=C/c3ccc(O)cc3)[nH]c2=O)cc1OC	4	0	86*	-5	98*	11
CN(C)CCCNS(=O)(=O)c1ccc(N2CCC(c3ccc(Cl)cc3)=N2)cc1	22	73*	3	3	100*	2
O=C1ON=C(c2ccccc2)/C1=C\c1ccco1	-3	0	nt	-2	nt	nt
Cc1ccc(-c2cn(-c3ccc(SC(F)F)cc3)c3[n+]2CCC3)cc1	66*	2	-9	67*	99*	2
O=C(Nc1cccnc1)c1cn(-c2ccccc2)nc1-c1cccs1	7	0	-14	-1	9	1
CCN(CC)CCCOc1ccc(Cl)c(Cl)c1	7	1	5	0	83*	3
c1ccc(Cc2noc(CN3CCCC(CN4CCOCC4)C3)n2)cc1 (centres undefined)	0	-1	19	2	-7	4
Nn1cnnc1N/N=C/c1ccc(Cl)c([N+](=O)[O-])c1	3	-3	-2	2	54*	3
COC(=O)c1ccc(/C=N/OCC(=O)NCc2ccc(F)cc2)cc1	12	-2	-11	5	27	3
COc1cc(CC(=O)Nc2ccc3nc(C)sc3c2)cc(OC)c1OC	11	0	4	0	49	3
Cc1cc(C)c(C(=O)Nc2ccc(Br)c(C(F)(F)F)c2)c(C)c1	4	nt	-6	-3	98*	3
NC(=NCCc1ccccc1)NS(=O)(=O)c1cccs1	12	1	-23	6	5	1
CCOC(=O)c1c(SC)[nH]c2c(Cl)cccc2c1=O	-1	0	nt	-2	nt	nt
CCOc1ccc(S(=O)(=O)NCc2ccc(F)cc2)c2cccnc12	-2	0	-8	2	89*	3
Cc1cc(C(=O)CN2C(=O)NC3(CCCc4sccc43)C2=O)c(C)n1-c1ccc(Cl)cc1 (centres undefined)	10	2	0	0	84*	2
CC1(C)CC(=O)C2=C(C1)OC(N)=C(C#N)C2c1cc2c(cc1[N+](=O)[O-])OCO2 (centres undefined)	-1	-1	1	-5	65*	3
N#C/C(=C\c1ccc(N2CCOCC2)o1)c1nc2ccccc2[nH]1	2	0	-156	1	26	3
SMILES	BaF3 parental	b-catenin transl	APP transl inh	Ba/F3 V617F tox	Lmaj promast	MT stabilize HCS
COC(=O)NCC(c1cccnc1)N1CCOCC1 (centres undefined)	3	11	15	-2	-11	4
c1ccc(N2CCN(Cc3nnnn3C3CCCCC3)CC2)cc1	2	-2	-5	-4	-1	2
O=C(CSc1nc2ccccc2n1S(=O)(=O)c1cccc([N+](=O)[O-])c1)NCc1cccs1	5	2	0	4	4	4
CCOc1ccc(Nc2cc(C)nc(-n3nc(C)cc3C)n2)cc1	81*	87*	96*	77*	90*	16
CCN1C(=O)C(O)(C2COC(C)(C)CC2=O)c2ccccc21 (centres undefined)	1	1	-2	1	-5	3
CN(C)CC(C)(C)CNS(=O)(=O)c1ccc(Cl)c(Cl)c1	4	-2	-8	0	80*	3
CCS(=O)(=O)c1ccc2c(c1)N(S(=O)(=O)c1ccc(Cl)cc1)CC(C(=O)O)O2 (centres undefined)	10	-4	-3	4	-4	4
COc1ccc(C2c3c(ccc4ccccc34)Oc3ncn4nc(CO/N=C/c5ccccc5)nc4c32)cc1 (centres undefined)	3	-2	-6	1	16	1
CCS(=O)(=O)c1nc(S(=O)(=O)c2ccc(Cl)cc2)c(N2CCc3ccccc3C2)s1	2	0	-6	-5	51*	3
CCOC(=O)N1CCC(NC(=O)c2cc(C(=O)Nc3ccc(S(=O)(=O)N4CCOCC4)cc3)ccc2CO)CC1	4	-2	7	2	-5	5
Cc1cccc(NC(=O)NCCc2c[nH]c3ccccc23)c1	4	1	4	-2	89*	3
COc1cc([N+](=O)[O-])cc(/C=N/NC(=O)c2ccc(C)nc2)c1O	6	0	2	-1	-9	5
Cc1ccc2nc(NC(=O)CN(C)S(=O)(=O)c3ccc(Br)s3)sc2c1	2	2	6	-4	99*	23
CC(=O)Nc1ccc(Nc2ncnc3c2cnn3-c2cccc(C)c2)cc1	1	-2	-32	-5	75*	5
CN(Cc1ccccc1)C(=O)CN(c1ccc(F)cc1)S(=O)(=O)c1ccc2c(c1)OCCO2	6	5	-15	2	95*	3
COc1cc(OC)c(NS(=O)(=O)c2cc(C(=O)OC(C)C(=O)NC3CC3)c(Cl)cc2Cl)cc1Cl (centres undefined)	7	-1	-1	3	78*	3
CN1C(=O)/C(=C\c2ccncc2)SC1=Nc1ccccc1	5	nt	11	-4	44	1
Cc1ccc(N2CC(O)(c3cccs3)[N+]3=C2CCCC3)cc1 (centres undefined)	45*	3	-4	9	39	3
O=C(Nc1ccc2c(c1)OCCO2)c1ccc(Br)s1	7	1	-198	1	54*	2
COc1ccc(NC2=NCC(Cc3ccc(Br)cc3)S2)cc1 (centres undefined)	6	2	13	-1	88*	8
CC(C)Oc1ccc(Nc2ncnc3ccccc23)cc1	7	0	-88	4	56*	6
CN(CCOc1ccccc1)C(=O)c1cc([N+](=O)[O-])cc([N+](=O)[O-])c1	0	0	-22	-6	26	2
O=c1[nH]n2c(=O)c3c([nH]c2c1N=Nc1cccc(C(F)(F)F)c1)CCCC3	5	2	10	-1	-1	2
COc1ccc(C(=O)CSc2nnnn2Cc2ccccc2)cc1	3	-4	6	0	-8	2
CCOc1ccc(S(=O)(=O)NCc2ccc(OC)cc2)c2cccnc12	3	0	5	0	90*	2
Cc1ccc(Nc2nc(CSc3nnc(-c4ccc(F)cc4)n3C)cs2)cc1	10	-2	-21	7	81*	3
